The results in this text go back to ChEMBL document CHEMBL3769308, “Melanin-Concentrating Hormone Receptor 1 Antagonists Lacking an Aliphatic Amine: Synthesis and Structure-Activity Relationships of Novel 1-(Imidazo[1,2-a]pyridin-6-yl)pyridin-2(1H)-one Derivatives” (J Med Chem, 2016).

The nature of data set [1]: Plasma concentration in diet-induced obese F344/jcl rat at 10 mg/kg, po administered on day 1 measured 24 hrs post dose. In kind it is ADME, organism-based. Summed up: (§1)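 From the DIO F344 rat 2-day feeding study (oral, 0.5% methylcellulose): plasma and brain concentrations taken 24 h after the day-1 dose; brain/plasma ratio from these.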
Data set [2] deals with Plasma. Description: Free plasma concentration in diet-induced obese F344/jcl rat at 3 mg/kg, po administered on day 1 measured 24 hrs post dose. In kind it is ADME, organism-based. Conditions: in vivo; call rule not given here. The method, boiled down:
(§2)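 Plasma level 24 h after day-1 oral dose in DIO F344 rats multiplied by the free fraction measured in DIO rat plasma to give free concentration.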

In data set [3] the test system is Plasma. Description: Free plasma concentration in diet-induced obese F344/jcl rat at 10 mg/kg administered after 24 hrs in day 1. It counts as ADME, organism-based. Conditions: in vivo. Summed up: as §2
Data set [4] in a line: Oral bioavailability in Sprague-Dawley rat at 1 mg/kg, administered through cassette dosing by LC/MS/MS analysis. In kind it is ADME, organism-based. Conditions: in vivo.
Data set [5] addresses T1, Melanin-concentrating hormone receptor 1 (Homo sapiens, UniProt Q99705). Description: Displacement of [125I]-MCH (4 to19 residues) from human MCHR1 expressed in CHO cell membranes after 1 hr by liquid scintillation counting analysis. Summed up: (§3)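 Membranes from MCHR1-expressing CHO cells, homogenized in NaHCO3/EDTA with protease inhibitors, 100000g pellet held at 2 mg/mL protein in 20 mM Tris-HCl pH 7.5, 5 mM EDTA, protease inhibitors.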

For data set [6], the target named is Melanin-concentrating hormone receptor 1 (Rattus norvegicus, UniProt P97639). Description: Displacement of [125I]-MCH (4 to 19 residues) from rat MCHR1 expressed in CHO cell membranes after 1 hr by liquid scintillation counting analysis. Summed up:
as §3
Background: In a radioligand displacement assay an active substance lowers the binding of a labelled ligand.

Data set [7] can be described thus: Lipophilicity, log D of the compound at pH 7.4. Conditions: buffer. In kind it is physicochemical. The method, boiled down: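 Chromatographic HPLC method with UV detection, estimating octanol/buffer partition at pH 7.4.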
Data set [8] deals with T1, Melanin-concentrating hormone receptor 1. In kind it is functional, cell-based, CHO.
A short description of data set [9]: Total clearance in Sprague-Dawley rat at 0.1 mg/kg, iv administered through cassette dosing by LC/MS/MS analysis. In kind it is ADME, organism-based. Conditions: in vivo. The method, boiled down:
(§4)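 Nonfasted male SD rats (8 weeks old, n = 3) given 0.1 mg/kg iv by cassette dosing; plasma deproteinized with acetonitrile, centrifuged, and supernatant concentrations measured by LC/MS/MS.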

The nature of data set [10]: Volume of distribution at steady state in Sprague-Dawley rat at 0.1 mg/kg, iv by LC/MS/MS analysis. Conditions: in vivo, read-out: Vdss. In kind it is ADME, organism-based. The method, boiled down: as §4
Data set [11] is described as follows: Cmax in Sprague-Dawley rat at 1 mg/kg, po administered through cassette dosing by LC/MS/MS analysis. In kind it is ADME, organism-based. Also on record: dose 1 mg/kg, route oral. The conditions noted are these: in vivo.
The nature of data set [12]: Tmax in Sprague-Dawley rat at 1 mg/kg, po administered through cassette dosing by LC/MS/MS analysis. In kind it is ADME, organism-based. Conditions: in vivo.
Data set [13] is described as follows: AUC (0 to 8 hrs) in Sprague-Dawley rat at 1 mg/kg, po administered through cassette dosing by LC/MS/MS analysis. In kind it is ADME, organism-based. The conditions noted are these: in vivo. Also on record: time < 8 hr, dose 1 mg/kg, route oral.
The nature of data set [14]: Unbound fraction in po dosed diet-induced obese F344/jcl rat plasma. In kind it is ADME, organism-based.
The nature of data set [15]: Plasma concentration in diet-induced obese F344/jcl rat at 3 mg/kg, po administered on day 1 measured 24 hrs post dose. In kind it is ADME, organism-based. The method, boiled down: as §1
Data set [16] in a line: Drug uptake in diet-induced obese F344/jcl rat brain at 3 mg/kg, po administered on day 1 measured 24 hrs post dose. It counts as ADME, organism-based. The conditions noted are these: read-out: Drug uptake. The method, boiled down:
as §1

Data set [17] can be described thus: Drug uptake in diet-induced obese F344/jcl rat brain at 10 mg/kg, po administered on day 1 measured 24 hrs post dose. In kind it is ADME, organism-based. Summed up:
as §1

Data set [18] can be described thus: Ratio of drug level in brain to plasma in diet-induced obese F344/jcl rat at 3 mg/kg, po administered on day 1 measured 24 hrs post dose. In kind it is ADME, organism-based. The conditions noted are these: read-out: BPR. Summed up:
as §1

A short description of data set [19]: Ratio of drug level in brain to plasma in diet-induced obese F344/jcl rat at 10 mg/kg, po administered on day 1 measured 24 hrs post dose. It counts as ADME, organism-based. Conditions: read-out: BPR. Summed up:
as §1

The subject of data set [20] is Rattus norvegicus. Description: Antiobesity activity in diet-induced obese F344/jcl rat assessed as reduction in body weight at 3 mg/kg, po qd administered through repeated dosing for 2 weeks measured during 2 weeks of dosing relative to vehicle-treated control. In kind it is functional. The arrangement: scale not given: the % may be the effect or the level left. Summed up: (§5)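 Male DIO F344/Jcl rats (45 weeks old, high-fat diet), habituated and grouped as for feeding study; once-daily oral dosing in 0.5% methylcellulose at 2 mL/kg for 2 weeks, 1–3 h before dark onset after weighing, n = 6. Body weight change as percent of initial weight, compared with vehicle.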

The subject of data set [21] is Rattus norvegicus. Description: Antiobesity activity in diet-induced obese F344/jcl rat assessed as reduction in body weight at 10 mg/kg, po qd administered through repeated dosing for 2 weeks measured during 2 weeks of dosing relative to vehicle-treated control. It counts as functional. Also on record: scale not given: the % may be the effect or the level left. Summed up: as §5

The test system of data set [22] is Mus musculus. Description: Anorectic activity in po dosed high fat diet fed wild type mouse assessed as reduction of food intake administered for 3 days measured during 3 days of dosing. In kind it is functional, organism-based. Summed up:
(§6)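 Male MCHR1-deficient and wild-type littermate mice (45 weeks old) on high-fat diet D12451 from 5 weeks, singly housed, acclimated with 0.5 mL tap water dosing, grouped by day −3 to −1 intake and day −1 weight. Oral vehicle (0.5% methylcellulose) or suspension at 10 mL/kg for 3 days, n = 5–6; cumulative 3-day intake; Williams test.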

The subject of a further data set is HepG2. Description: Induction of phospholipidosis in human HepG2 cells at 0.6 to 20 uM after 24 hrs by NBD-PE-based fluorometric analysis. It counts as cell-based. The conditions noted are these: hepg2, 24 h. Summed up:
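HepG2 cells in DMEM with 5% FBS, precultured 24 h, then exposed 24 h at 37 °C to 60 μM NBD-PE medium plus compound medium (0.6 or 20 μM, added 1:1); amiodarone 10 μM final as reference. NBD-PE uptake fluorescence (ex 485/em 538), blank subtracted, expressed relative to amiodarone; maximum value taken.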

Data set [23] deals with Mus musculus. Description: Effect on food intake in MCHR-deficient high fat diet fed mouse at 10 to 30 mg/kg, po administered for 3 days measured during 3 days of dosing. It counts as ADME, organism-based. The conditions noted are these: in vivo, 72 h. Summed up: as §6
Data set [24] is filed under the species Rattus norvegicus. Put plainly: animal or person. The conditions noted are these: F344/jcl, po, 48 h, read-out: INH.
The species named for data set [25] is Rattus norvegicus. Description: animal or person. Conditions: F344/jcl, po, 336 h, read-out: INH.
Data set [26] is filed under the species Rattus norvegicus. Put plainly: animal or person. The conditions noted are these: F344/jcl, po, 48 h, read-out: INH. The source holds these as a separate data set.
For data set [27], the species on record is Rattus norvegicus. Description: animal or person. The conditions noted are these: F344/jcl, po, 336 h, read-out: INH. The source holds these as a separate data set.
For data set [28], the system named is Rattus norvegicus. Description: Anorectic activity in diet-induced obese F344/jcl rat assessed as inhibition of cumulative food intake at 1 mg/kg, po qd administered through repeated dosing for 2 weeks measured during 2 weeks of dosing relative to vehicle-treated control. In kind it is functional. The conditions noted are these: 336 h. The method, boiled down: (§7)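 Male DIO F344/Jcl rats (45 weeks old) on high-fat diet since 5 weeks of age, singly housed, habituated to oral dosing with tap water, grouped by day−1 food intake and body weight. Once-daily oral dosing in 0.5% methylcellulose at 2 mL/kg for 2 weeks, 1−3 h before dark onset, 6 rats/group. Food intake measured every 2 or 3 days; body weight change as % of initial.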

For data set [29], the system named is Rattus norvegicus. Put plainly: Antiobesity activity in diet-induced obese F344/jcl rat assessed as reduction in body weight at 1 mg/kg, po qd administered through repeated dosing for 2 weeks measured during 2 weeks of dosing relative to vehicle-treated control. In kind it is functional. The arrangement: scale not given: the % may be the effect or the level left. The method, boiled down:
as §7

Each structure is given as a SMILES string.

T1 sequence (Q99705 whole entry, the tested form may be a part): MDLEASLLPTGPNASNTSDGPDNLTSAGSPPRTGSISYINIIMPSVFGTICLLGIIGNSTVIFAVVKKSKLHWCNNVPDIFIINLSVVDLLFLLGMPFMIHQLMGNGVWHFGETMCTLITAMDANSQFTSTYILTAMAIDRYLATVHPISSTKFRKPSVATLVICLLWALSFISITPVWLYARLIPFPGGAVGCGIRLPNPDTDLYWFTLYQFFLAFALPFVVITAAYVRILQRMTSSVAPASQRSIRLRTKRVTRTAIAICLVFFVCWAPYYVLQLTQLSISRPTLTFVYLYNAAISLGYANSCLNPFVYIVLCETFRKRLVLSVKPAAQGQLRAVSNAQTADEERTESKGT
Chain of Melanin-concentrating hormone receptor 1 (Rattus norvegicus, UniProt P97639) (P97639 whole entry, the tested form may be a part): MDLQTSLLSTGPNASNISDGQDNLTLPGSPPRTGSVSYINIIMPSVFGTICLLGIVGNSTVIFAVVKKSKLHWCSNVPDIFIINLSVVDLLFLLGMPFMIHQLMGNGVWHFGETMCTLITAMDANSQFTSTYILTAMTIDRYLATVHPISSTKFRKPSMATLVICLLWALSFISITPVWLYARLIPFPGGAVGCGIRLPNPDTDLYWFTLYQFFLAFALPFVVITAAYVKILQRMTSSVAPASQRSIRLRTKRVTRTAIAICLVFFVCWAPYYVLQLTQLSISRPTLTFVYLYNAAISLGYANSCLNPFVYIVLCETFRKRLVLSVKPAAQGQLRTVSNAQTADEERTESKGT

In the case of `Cc1c(C2CC2)nc2ccc(-n3ccc(OCc4ccc(Cl)cc4)cc3=O)cn12`, the concentration at 24 h in data set [1] was found to be 1350 ng/mL; in [15], 351 ng/mL; in [16], 218 ng/g; in data set [17] it was 841 ng/g. Further, the “Cp(f)” value in the data set on Plasma [2] came to 17.2 nM; in the data set with Plasma [3], 66.5 nM. Also, in data set [4], the bioavailability was 58%. In addition, the results for the IC50 in data set [5], in [6] and in [8] were 26 nM, 20 nM and 23 nM, respectively. Also, the logD in [7] was determined as 3.2. For the same compound, the clearance in [9] is 5.2 mL/min/kg. Moreover, the Vd in data set [10] is 1.05 L/kg. The compound also displayed a Cmax in data set [11] of 313 ng/mL. Further, in data set [12], the Tmax was 2 h. Besides, the area under the curve AUC(0-t) at 8 h in [13] was 1880 ng·h/mL. Besides, in [14], the fraction unbound worked out at 0.02. The values for the Kp at 24 h in data set [18] and in data set [19] were 0.61 and 0.62, respectively. In addition, the Activity was 3.7% with Rattus norvegicus [20]; 8.6% in the data set with Rattus norvegicus [21]; “Dose-dependent effect” with Mus musculus [22]; “Non-toxic” in the data set with HepG2; “Non-toxic” in the data set with Mus musculus [23]. Further, the inhibition in vivo at 3 mg/kg in the data set filed under Rattus norvegicus [24] amounted to 15%; in the data set listed under Rattus norvegicus [27], 15.4%. The values for the inhibition in vivo at 10 mg/kg in the data set listed under Rattus norvegicus [25] and in the data set listed under Rattus norvegicus [26] were 36.2% and 29.6%, respectively.

`CC(C)CC(N(C)C)C1(c2ccc(Cl)cc2)CCC1` (stereo not given) [SIBUTRAMINE]: the inhibition in vivo at 1 mg/kg in the data set on Rattus norvegicus [28] came to 21.5%. Moreover, the Activity in the data set on Rattus norvegicus [29] is 3.4%.

What is called bioavailability is dose-corrected exposure relative to a reference, in per cent. What is called IC50 is the concentration that gives 50% inhibition. The term logD denotes lipophilicity at a set pH, counting ionised and neutral species. A word on the clearance: it is a measure of how efficiently the substance is removed, as volume per time. Broadly, the Cmax is the maximum level reached in the sampled fluid or tissue. One may read the Tmax as the time at which the peak concentration occurs. The term AUC(0-t) denotes the area under the concentration-time curve up to a stated or last time point. The term fraction unbound denotes free concentration divided by total concentration.
